Results: ChEMBL document CHEMBL4261491, “Synthesis and synergistic antifungal effects of monoketone derivatives of curcumin against fluconazole-resistant Candida spp” (Medchemcomm, 2017)

How the values were obtained:
Candida albicans [1] = assay: Antifungal activity against fluconazole-resistant Candida albicans clinical isolate 103 in presence of 8 ug/ml fluconazole by broth microdilution method; format: functional; conditions: for MIC80: Candida albicans, isolate 103
How it was run: (§1)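 Broth microdilution per CLSI/NCCLS M27-A2 against FLC-resistant clinical isolates. MIC80 read for each compound alone and with fluconazole at 8.0 μg ml–1. C. albicans ATCC 90028 served as quality control. Curcumin was the positive control.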

Candida tropicalis [2] = assay: Antifungal activity against fluconazole-resistant Candida tropicalis clinical isolate 087 by broth microdilution method; format: functional; how it was run: as §1
Pichia kudriavzevii [3] = assay: Antifungal activity against fluconazole-resistant Candida krusei clinical isolate 2159 in presence of 8 ug/ml fluconazole by broth microdilution method; format: functional; conditions: for MIC80: Pichia kudriavzevii, isolate 2159; how it was run: as §1
Candida tropicalis [4] = assay: Antifungal activity against fluconazole-resistant Candida tropicalis clinical isolate 087 in presence of 8 ug/ml fluconazole by broth microdilution method; format: functional; conditions: for MIC80: Candida tropicalis, isolate 087; how it was run: as §1
Candida albicans [5] = assay: Antifungal activity against fluconazole-resistant Candida albicans clinical isolate 103 by broth microdilution method; format: functional; how it was run: as §1
Pichia kudriavzevii [6] = assay: Antifungal activity against fluconazole-resistant Candida krusei clinical isolate 2159 by broth microdilution method; format: functional; how it was run: as §1
[7] = Cytotoxicity against HUVEC assessed as cell viability at 16 ug/ml after 24 hrs by MTT assay relative to control; format: cell-based; conditions: human, HUVEC cells; read-out: Activity
How it was run: (§2)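 HUVECs grown in DMEM with 10% FCS and 100 μg ml–1 streptomycin, 5% CO2, 37 °C. Cells exposed to compounds at 16 and 32 μg ml–1 for 24 h, then incubated with MTT solution (5 mg ml–1) for 3 h. Optical density read at 570 nm. Viability expressed as percentage relative to drug-free control.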

[8] = Cytotoxicity against HUVEC assessed as cell viability at 32 ug/ml after 24 hrs by MTT assay relative to control; format: cell-based; conditions: human, HUVEC cells; read-out: Activity; how it was run: as §2

| Compound | fractional inhibitory concentration index (FICI) (Candida albicans [1]) | MIC80 (Candida albicans [1]) [µg/mL] | MIC80 (Candida tropicalis [2]) [µg/mL] | fractional inhibitory concentration index (FICI) (Pichia kudriavzevii [3]) | MIC80 (Pichia kudriavzevii [3]) [µg/mL] | fractional inhibitory concentration index (FICI) (Candida tropicalis [4]) | MIC80 (Candida tropicalis [4]) [µg/mL] | MIC80 (Candida albicans [5]) [µg/mL] | MIC80 (Pichia kudriavzevii [6]) [µg/mL] | viability at 24 h, 16 ug/ml [7] [%] | viability at 24 h, 32 ug/ml [8] [%] |
| --- | --- | --- | --- | --- | --- | --- | --- | --- | --- | --- | --- |
| CN(C)c1ccc(/C=C2\CC/C(=C\c3ccc(N(C)C)cc3)C2=O)cc1 | >1.06 | > 64 | > 64 | >1.06 | > 64 | 1.06 | 64 | > 64 | > 64 | – | – |
| O=C1/C(=C/c2ccco2)CC/C1=C\c1ccco1 | >1.06 | > 64 | > 64 | >1.06 | > 64 | 0.188 | 8 | > 64 | > 64 | 86 | 69 |
| O=C1/C(=C/c2ccc(O)cc2)CC/C1=C\c1ccc(O)cc1 | >1.06 | > 64 | > 64 | >1.06 | > 64 | 0.188 | 8 | > 64 | > 64 | 69 | 60 |
| COc1ccc(/C=C2\CC/C(=C\c3ccc(OC)cc3)C2=O)cc1 | >1.06 | > 64 | > 64 | >1.06 | > 64 | 1.06 | 64 | > 64 | > 64 | – | – |
| O=C(/C=C/c1ccc(Cl)c(Cl)c1)/C=C/c1ccc(Cl)c(Cl)c1 | >1.06 | > 64 | > 64 | >1.06 | > 64 | >1.06 | > 64 | > 64 | > 64 | – | – |
| COc1ccc(/C=C/C(=O)/C=C/c2ccc(OC)cc2)cc1 | >1.06 | > 64 | > 64 | >1.06 | > 64 | >1.06 | > 64 | > 64 | > 64 | – | – |
| O=C1/C(=C/c2ccc(CO)o2)CC/C1=C\c1ccc(CO)o1 | >1.06 | > 64 | > 64 | >1.06 | > 64 | 0.125 | 4 | > 64 | > 64 | 68 | 57 |
| O=C(/C=C/c1ccc2c(c1)OCO2)/C=C/c1ccc2c(c1)OCO2 | 0.563 | 32 | > 64 | 0.094 | 2 | 0.313 | 16 | > 64 | > 64 | 88 | 71 |
| COc1cccc(/C=C2\CC/C(=C\c3cccc(OC)c3OC)C2=O)c1OC | >1.06 | > 64 | > 64 | >1.06 | > 64 | >1.06 | > 64 | > 64 | > 64 | – | – |
| O=C(/C=C/c1ccc(Cl)cc1)/C=C/c1ccc(Cl)cc1 | >1.06 | > 64 | > 64 | >1.06 | > 64 | 0.313 | 16 | > 64 | > 64 | – | – |
| O=C(/C=C/c1ccc(F)cc1)/C=C/c1ccc(F)cc1 | >1.06 | > 64 | > 64 | >1.06 | > 64 | 0.188 | 8 | > 64 | > 64 | 64 | 43 |
| O=C1/C(=C/c2ccc3c(c2)OCO3)CC/C1=C\c1ccc2c(c1)OCO2 | >1.06 | > 64 | > 64 | >1.06 | > 64 | 1.06 | 64 | > 64 | > 64 | – | – |
